# Experimental data published in ChEMBL document CHEMBL1126849, “Synthesis of A-ring fluorinated derivatives of (17 alpha,20E/Z)-[125I]iodovinylestradiols: effect on receptor binding and receptor-mediated target tissue uptake” (J Med Chem, 1993).
# Assays:
# Conditions in all cases: in vivo
# Rattus norvegicus [1] = assay: Biodistribution in blood of Immature Female rat after 5 hour administration of 3 micro Ci (111 kBq) in the absence of 60 microg estradiol; assay type: ADME, organism-based
# Procedure, shortened: (§1)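 Immature female Long Evans rats (21–24 days, 45–70 g), unanesthetized in retention cages, given 3 µCi (111 kBq) 125I-labeled steroid i.v. via lateral tail vein. Vehicle was ethanol diluted in saline containing 1% Tween-80, giving 9% ethanol final. The blocking group received 60 µg unlabeled estradiol co-injected. Rats were killed under ether by axillary bleeding, and tissues were KCl-washed and gamma-counted. Data are %ID/g, mean ± SE, n=3–5.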
# Rattus norvegicus [2] = assay: Biodistribution in uterus / blood of Immature Female rat after 5 hour administration of 3 micro Ci (111 kBq) in the absence of 60 microg estradiol; assay type: ADME, organism-based
# Procedure, shortened: (§2)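 Same in vivo procedure: immature female Long Evans rats (21–24 days), three to five per group, 3 μCi (111 kBq) tracer i.v. via tail vein in 9% ethanol/saline/1% Tween-80, ± 60 μg estradiol co-injected at 1 h. Uterus %ID/g (gamma counting) divided by blood, or by nontarget organ (muscle, spleen, lungs), %ID/g to give ratios.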
# Rattus norvegicus [3] = assay: Biodistribution in uterus of Immature Female rat after 3 hour administration of 3 micro Ci (111 kBq) in the absence of 60 microg estradiol; assay type: ADME, organism-based
# Procedure, shortened: (§3)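 Immature female Long Evans rats (21–24 days, 45–70 g), 3–5 per group, unanesthetized in retention cages, given 3 μCi (111 kBq) 125I-labeled steroid by lateral tail vein. Vehicle: ethanol diluted with saline containing 1% Tween-80, final ethanol 9%. +E2 group co-injected 60 μg unlabeled estradiol (1 h only). Killed under ether; tissues KCl-washed, weighed, gamma-counted. Output: %ID/g (mean, SE) and uterus to blood or nontarget (muscle, spleen, lungs) ratios.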
# Rattus norvegicus [4] = assay: Biodistribution in liver of Immature Female rat after 1 hr administration of 3 micro Ci (111 kBq) in the absence of 60 microg estradiol; assay type: ADME, organism-based; procedure, shortened: as §1
# Rattus norvegicus [5] = assay: Biodistribution in uterus of Immature Female rat after 12 hour administration of 3 micro Ci (111 kBq) in the absence of 60 microg estradiol; assay type: ADME, organism-based; procedure, shortened: as §3
# Rattus norvegicus [6] = assay: Biodistribution in spleen of Immature Female rat after 1 hr administration of 3 micro Ci (111 kBq) in the presence of (+E2); assay type: ADME, organism-based
# Procedure, shortened: (§4)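 Immature female Long Evans rats (21–24 days, 45–70 g), three to five per group, given 125I-labeled steroid (3 μCi, 111 kBq) by lateral tail vein without anesthesia. Vehicle: ethanol diluted in saline with 1% Tween-80, final ethanol 9%, 0.22 μm filtered. +E2 groups received 60 μg unlabeled estradiol co-injected. Killed under ether at set times; tissues KCl-washed, blotted, weighed, gamma counted; %ID/g, mean with SE.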
# Rattus norvegicus [7] = assay: Biodistribution in blood of Immature Female rat after 12 hour administration of 3 micro Ci (111 kBq) in the absence of 60 microg estradiol; assay type: ADME, organism-based; procedure, shortened: as §1
# Rattus norvegicus [8] = assay: Biodistribution in spleen of Immature Female rat after 1 hr administration of 3 micro Ci (111 kBq) in the absence of 60 microg estradiol; assay type: ADME, organism-based; procedure, shortened: as §4
# Rattus norvegicus [9] = assay: Biodistribution in fat of Immature Female rat after 1 hr administration of 3 micro Ci (111 kBq) in the absence of 60 microg estradiol; assay type: ADME, organism-based, Adipose tissue; procedure, shortened: as §1
# Rattus norvegicus [10] = assay: Biodistribution in uterus / blood of Immature Female rat after 1 hr administration of 3 micro Ci (111 kBq) in the presence of (+E2); assay type: ADME, organism-based; procedure, shortened: as §2
# Rattus norvegicus [11] = assay: Biodistribution in kidney of Immature Female rat after 5 hour administration of 3 micro Ci (111 kBq) in the absence of 60 microg estradiol; assay type: ADME, organism-based; procedure, shortened: as §1
# Rattus norvegicus [12] = assay: Biodistribution in lungs of Immature Female rat after 5 hour administration of 3 micro Ci (111 kBq) in the absence of 60 microg estradiol; assay type: ADME, organism-based, Lung; procedure, shortened: as §1
# Rattus norvegicus [13] = assay: Biodistribution in liver of Immature Female rat after 12 hour administration of 3 micro Ci (111 kBq) in the absence of 60 microg estradiol; assay type: ADME, organism-based; procedure, shortened: as §1
# Rattus norvegicus [14] = assay: Biodistribution in spleen of Immature Female rat after 3 hour administration of 3 micro Ci (111 kBq) in the absence of 60 microg estradiol; assay type: ADME, organism-based; procedure, shortened: as §4
# Rattus norvegicus [15] = assay: Biodistribution in muscle of Immature Female rat after 1 hr administration of 3 micro Ci (111 kBq) in the absence of 60 microg estradiol; assay type: ADME, organism-based, Muscle tissue; procedure, shortened: as §4
# Rattus norvegicus [16] = assay: Biodistribution in uterus / blood of Immature Female rat after 12 hour administration of 3 micro Ci (111 kBq) in the absence of 60 microg estradiol; assay type: ADME, organism-based; procedure, shortened: as §2
# Rattus norvegicus [17] = assay: Biodistribution in kidney of Immature Female rat after 12 hour administration of 3 micro Ci (111 kBq) in the absence of 60 microg estradiol; assay type: ADME, organism-based; procedure, shortened: as §1
# Rattus norvegicus [18] = assay: Biodistribution in fat of Immature Female rat after 1 hr administration of 3 micro Ci (111 kBq) in the presence of (+E2); assay type: ADME, organism-based, Adipose tissue; procedure, shortened: as §1
# Rattus norvegicus [19] = assay: Biodistribution in muscle of Immature Female rat after 1 hr administration of 3 micro Ci (111 kBq) in the presence of (+E2); assay type: ADME, organism-based, Muscle tissue; procedure, shortened: as §4
# Rattus norvegicus [20] = assay: Biodistribution in uterus of Immature Female rat after 1 hr administration of 3 micro Ci (111 kBq) in the absence of 60 microg estradiol; assay type: ADME, organism-based; procedure, shortened: as §3
# Rattus norvegicus [21] = assay: Biodistribution in fat of Immature Female rat after 12 hour administration of 3 micro Ci (111 kBq) in the absence of 60 microg estradiol; assay type: ADME, organism-based, Adipose tissue; procedure, shortened: as §1
# Rattus norvegicus [22] = assay: Biodistribution in thyroid of Immature Female rat after 12 hour administration of 3 micro Ci (111 kBq) in the absence of 60 microg estradiol; assay type: ADME, organism-based, Thyroid gland; procedure, shortened: as §4
# Rattus norvegicus [23] = assay: Biodistribution in uterus / spleen, muscle, lungs of Immature Female rat after 5 hour administration of 3 micro Ci (111 kBq) in the absence of 60 microg estradiol; assay type: ADME, organism-based; procedure, shortened: as §2
# Rattus norvegicus [24] = assay: Biodistribution in lungs of Immature Female rat after 12 hour administration of 3 micro Ci (111 kBq) in the absence of 60 microg estradiol; assay type: ADME, organism-based, Lung; procedure, shortened: as §1
# Rattus norvegicus [25] = assay: Biodistribution in uterus / blood of Immature Female rat after 3 hour administration of 3 micro Ci (111 kBq) in the absence of 60 microg estradiol; assay type: ADME, organism-based; procedure, shortened: as §2
# Rattus norvegicus [26] = assay: Biodistribution in lungs of Immature Female rat after 1 hr administration of 3 micro Ci (111 kBq) in the presence of (+E2); assay type: ADME, organism-based, Lung; procedure, shortened: as §1
# Rattus norvegicus [27] = assay: Biodistribution in uterus / spleen, muscle, lungs of Immature Female rat after 3 hour administration of 3 micro Ci (111 kBq) in the absence of 60 microg estradiol; assay type: ADME, organism-based; procedure, shortened: as §2
# Rattus norvegicus [28] = assay: Biodistribution in blood of Immature Female rat after 3 hour administration of 3 micro Ci (111 kBq) in the absence of 60 microg estradiol; assay type: ADME, organism-based; procedure, shortened: as §1
# Rattus norvegicus [29] = assay: Biodistribution in thyroid of Immature Female rat after 1 hr administration of 3 micro Ci (111 kBq) in the absence of 60 microg estradiol; assay type: ADME, organism-based, Thyroid gland; procedure, shortened: as §4
# Rattus norvegicus [30] = assay: Biodistribution in blood of Immature Female rat after 1 hr administration of 3 micro Ci (111 kBq) in the presence of (+E2); assay type: ADME, organism-based; procedure, shortened: as §1
# Rattus norvegicus [31] = assay: Biodistribution in thyroid of Immature Female rat after 3 hour administration of 3 micro Ci (111 kBq) in the absence of 60 microg estradiol; assay type: ADME, organism-based, Thyroid gland; procedure, shortened: as §4
# Rattus norvegicus [32] = assay: Biodistribution in liver of Immature Female rat after 3 hour administration of 3 micro Ci (111 kBq) in the absence of 60 microg estradiol; assay type: ADME, organism-based; procedure, shortened: as §1
SMILES,ID/g (Rattus norvegicus [1]),ID/g (Rattus norvegicus [2]),ID/g (Rattus norvegicus [3]),ID/g (Rattus norvegicus [4]),ID/g (Rattus norvegicus [5]),ID/g (Rattus norvegicus [6]),ID/g (Rattus norvegicus [7]),ID/g (Rattus norvegicus [8]),ID/g (Rattus norvegicus [9]),ID/g (Rattus norvegicus [10]),ID/g (Rattus norvegicus [11]),ID/g (Rattus norvegicus [12]),ID/g (Rattus norvegicus [13]),ID/g (Rattus norvegicus [14]),ID/g (Rattus norvegicus [15]),ID/g (Rattus norvegicus [16]),ID/g (Rattus norvegicus [17]),ID/g (Rattus norvegicus [18]),ID/g (Rattus norvegicus [19]),ID/g (Rattus norvegicus [20]),other results
CO[C@H]1C[C@@]2(C)[C@@H](CC[C@@]2(O)/C=C\I)[C@@H]2CCc3cc(O)c(F)cc3[C@H]21,0.34%,27.8%,9.59%,2.04%,6.45%,5.3%,0.17%,0.59%,1.71%,1.12%,0.71%,0.35%,0.65%,0.39%,0.58%,50.35%,0.29%,4.78%,2.3%,8.36%,ID/g (Rattus norvegicus [21]): 0.13%; ID/g (Rattus norvegicus [22]): 1899%; ID/g (Rattus norvegicus [23]): 25.79%; ID/g (Rattus norvegicus [24]): 0.13%; ID/g (Rattus norvegicus [25]): 21.19%; ID/g (Rattus norvegicus [26]): 1.52%; ID/g (Rattus norvegicus [27]): 21.65%; ID/g (Rattus norvegicus [28]): 0.45%; ID/g (Rattus norvegicus [29]): 217%; ID/g (Rattus norvegicus [30]): 0.87%; ID/g (Rattus norvegicus [31]): 882%; ID/g (Rattus norvegicus [32]): 1.51%
CO[C@H]1C[C@@]2(C)[C@@H](CC[C@@]2(O)/C=C/I)[C@@H]2CCc3c(ccc(O)c3F)[C@H]21,0.17%,68.66%,10.45%,3.32%,12.64%,0.78%,0.1%,0.79%,2.68%,3.57%,0.94%,0.52%,2.28%,0.48%,0.98%,122.53%,0.49%,2.3%,0.91%,8.02%,ID/g (Rattus norvegicus [21]): 0.83%; ID/g (Rattus norvegicus [22]): 475%; ID/g (Rattus norvegicus [23]): 26.5%; ID/g (Rattus norvegicus [24]): 0.3%; ID/g (Rattus norvegicus [25]): 44.23%; ID/g (Rattus norvegicus [26]): 1.95%; ID/g (Rattus norvegicus [27]): 16.64%; ID/g (Rattus norvegicus [28]): 0.26%; ID/g (Rattus norvegicus [29]): 61%; ID/g (Rattus norvegicus [30]): 0.28%; ID/g (Rattus norvegicus [31]): 126%; ID/g (Rattus norvegicus [32]): 2.65%
